In ChEMBL document CHEMBL4261657, “Discovery of Clinical Candidate 2-(4-(2-((1 H-Benzo[ d]imidazol-2-yl)thio)ethyl)piperazin-1-yl)- N-(6-methyl-2,4-bis(methylthio)pyridin-3-yl)acetamide Hydrochloride [K-604], an Aqueous-Soluble Acyl-CoA:Cholesterol O-Acyltransferase-1 Inhibitor” (J Med Chem, 2018):
The source made the active and inactive calls. The calls are words filed in the database; no cut-off is given here.

Tests used:
Hamster [1] = assay: Antiatherosclerotic activity in cholesterol fed F1B hamster model of diet-induced atherosclerosis assessed as reduction in lipid accumulation areas at 3 mg/kg; type: functional, Cricetinae, Bio F1B; design: scale not given: the % may be the effect or the level left
Hamster [2] = assay: Antiatherosclerotic activity in Bio F1B hamster model of diet-induced atherosclerosis assessed as reduction in lipid accumulation areas in aortic arch at 0.3 to 10 mg/kg/day added to chow pellets by oil red O staining based assay relative to control; type: functional, organism-based; conditions: Cricetinae
Procedure, shortened: (§1)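 Male Bio F1B hamsters (8 weeks old) were fed CE-2 chow with 0.3% cholesterol and 10% coconut oil for 10 weeks, with compound mixed into the chow (n=7 per dose; reference group n=6). Plasma TC was measured by enzymatic kit. Aorta was perfusion-fixed with 4% paraformaldehyde under pentobarbital anaesthesia, opened and stained with oil red O, and lipid area was measured by image analysis. Results are % of control ± SD, analysed by Dunnett's test.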

[3] = Toxicity in rabbit; type: organism-based, Oryctolagus cuniculus; conditions: in vivo
Procedure, shortened: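 Preliminary adrenal toxicity test in male rabbits (four per group) given a single intravenous injection. Adrenal glands were examined 24 h after dosing for necrosis of zona fasciculata cells. The read-out was the number of animals affected per group. PD-132301-2 served as the positive control.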

Hamster [4] = assay: Antiatherosclerotic activity in Bio F1B hamster model of diet-induced atherosclerosis assessed as reduction in CE to FC ratio in liver at 0.3 to 10 mg/kg/day added to chow pellets; type: functional, organism-based; conditions: Cricetinae
Hamster [5] = assay: Antiatherosclerotic activity in cholesterol fed F1B hamster model of diet-induced atherosclerosis assessed as reduction in lipid accumulation areas at 30 mg/kg; type: functional, Cricetinae, Bio F1B; design: scale not given: the % may be the effect or the level left
Hamster [6] = assay: Toxicity in Bio F1B hamster model of diet-induced atherosclerosis assessed as reduction in CE to FC ratio in adrenal gland at 0.3 to 10 mg/kg/day added to chow pellets; type: organism-based; conditions: cricetinae, in vivo, po
Hamster [7] = assay: Antiatherosclerotic activity in Bio F1B hamster model of diet-induced atherosclerosis assessed as reduction in total plasma cholesterol at 0.3 to 10 mg/kg/day added to chow pellets relative to control; type: functional, organism-based; conditions: Cricetinae; procedure, shortened: as §1
Hamster [8] = assay: Antiatherosclerotic activity in Bio F1B hamster model of diet-induced atherosclerosis assessed as reduction in CE to FC ratio in intestine at 0.3 to 10 mg/kg/day added to chow pellets; type: functional, organism-based; conditions: Cricetinae
Hamster [9] = assay: Antiatherosclerotic activity in cholesterol fed F1B hamster model of diet-induced atherosclerosis assessed as reduction in lipid accumulation areas at 10 mg/kg; type: functional, Cricetinae, Bio F1B; design: scale not given: the % may be the effect or the level left

For `CC(C)c1cc(C(C)C)c(CC(=O)NS(=O)(=O)Oc2c(C(C)C)cccc2C(C)C)c(C(C)C)c1` [AVASIMIBE], the Activity (Hamster [1]) was 68%, the Activity (Hamster [2]) was “Active” and the NOAEL [3] was 5 mg/kg. The Activity (Hamster [4]) was “Active”, the Activity (Hamster [5]) was 93% and the Activity (Hamster [6]) was “Non-Toxic”. For the same compound, the Activity (Hamster [7]) was “Active”, the Activity (Hamster [8]) was “Active” and the Activity (Hamster [9]) was 86%.
